Active and inactive are the calls of the source. No cut-off for these calls is given here.
Columns and labels:
[1] = (§1) Growth inhibition of human HREC cells assessed as reduction in cell number after 48 hrs by alamarBlue based fluorescence assay; type: functional
How it was run: (§2)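 Cells (2,500 per well in growth medium) were allowed 24 h, then exposed 48 h to compound over 0.5 nM–500 μM. alamarBlue was added and fluorescence read 4 h later (ex 560/em 590 nm). Dose-response curves were fitted relative to DMSO control; compounds not reducing cell number ≥50% at the top concentration were reported as GI50 >100 μM.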

[2] = Growth inhibition of human 92-1 cells assessed as reduction in cell number after 48 hrs by alamarBlue based fluorescence assay; type: functional; how it was run: as §2
[3] = Growth inhibition of human HUVEC cells assessed as reduction in cell number after 48 hrs by alamarBlue based fluorescence assay; how it was run: as §2
Y79 = test: Growth inhibition of human Y79 cells assessed as reduction in cell number after 48 hrs by alamarBlue based fluorescence assay; type: functional; conditions: Y79, 48 h; how it was run: as §2
[4] = Selectivity ratio of GI50 for HUVEC cells to GI50 for human HREC cells; type: ADME, cell-based; conditions: HUVEC cells and HREC cells, read-out: RatioGI50
Mus musculus [5] = species: Mus musculus; test: Inhibition of retinal neovascularization in oxygen-induced retinopathy mouse model at 1 uM in each eye relative to vehicle treated control; type: functional, organism-based
How it was run: (§3)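 Newborn C57BL/6 pups with nursing mother held in 75% O₂ from P7 to P12. At P12, under isoflurane, 0.5 μL of a 10 μM solution (DMSO stock diluted into PBS) was injected intravitreally into each eye, estimated to give 1 μM in vitreous. Controls got vehicle or 5 ng anti-VEGF antibody. Retinas were whole-mounted, stained with isolectin B4-Alexa 488 and imaged by confocal microscopy.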

HREC [6] = test: as §1; type: functional; how it was run: as §2
[7] = Induction of apoptosis in human HREC cells assessed as activated caspase 3 up to 2 uM after 4 hrs by immunofluorescence assay; type: functional
How it was run: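 HRECs on coated coverslips, overnight in EGM-2, then treated 4 h at indicated concentrations. Fixed in 4% paraformaldehyde, permeabilized with 0.5% Triton X-100, immunostained for activated caspase 3 and imaged by confocal microscopy. Staurosporine 1 μM served as positive control.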

Mus musculus [8] = species: Mus musculus; test: Ocular toxicity in mouse model assessed as gross morphological changes in retinal vasculature at 1 uM; type: organism-based; conditions: in vivo; how it was run: as §3
[9] = Induction of apoptosis in human HREC cells assessed as nuclear morphology after 8 hrs by EdU incorporation assay; type: cell-based
How it was run: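 HRECs (25,000) on attachment-factor-coated coverslips, 24 h growth, then 12 h in serum-free EBM-2. Incubated 8 h with 10 μM EdU plus compound at various concentrations, then processed by click chemistry with DAPI counterstain and imaged. Nuclear morphology and EdU-positive cells were scored by image analysis. n = 3, at least triplicate experiments, SEM.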

HREC [10] = test: Induction of cell cycle arrest in human HREC cells assessed as cells accumulation at G2/M phase after 48 hrs by propidium iodide before flow cytometry analysis; type: functional, cell-based
How it was run: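 HRECs grown to 50% confluency in EGM-2, serum-starved overnight, then 48 h in fresh EGM-2 with compound. Fixed in 66% EtOH 2 h at 4 °C, stained with 20 μg/mL propidium iodide with 0.1% Triton X-100 and RNase for 30 min at 37 °C, then analysed by flow cytometry. Duplicate experiments.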

[11] = Induction of apoptosis in human HREC cells up to 2 uM after 4 hrs by TUNEL assay; type: functional
How it was run: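 HRECs, 25,000 per coated coverslip, grown overnight in EGM-2, then 4 h in fresh medium with compound. Fixed in 4% paraformaldehyde 20 min at room temperature, permeabilized with 0.25% Triton X-100 20 min, then TUNEL-labelled with DAPI counterstain. Percent apoptotic cells counted on three low-power fields per coverslip. n = 3, SEM.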

[12] = Selectivity ratio of GI50 for human 92-1 cells to GI50 for human HREC cells; type: ADME, cell-based; conditions: 92-1 cells and HREC cells
HREC [13] = test: Antiangiogenic activity in human HREC cells assessed as inhibition of tube formation after 8 hrs by matrigel assay; type: functional, cell-based
How it was run: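 HRECs, 7,500 per well in EGM-2, plated on Matrigel basement membrane with or without compound; after 8 h, imaged and tube length measured by image analysis.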

[14] = Toxicity in human HREC cells up to 2 uM by trypan blue exclusion assay; type: cell-based
How it was run: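 HRECs in complete EGM-2 grown to 70% confluency, then treated 48 h with compound. After trypsinization, live and dead cells, including floating cells, were counted by Trypan blue on a hemocytometer. Viability taken as live/total cells. n = 3, triplicate experiments, SEM.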

HREC [15] = test: Inhibition of cell migration in human HREC cells after 8 hrs scratch-wound assay; type: functional, cell-based
How it was run: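 HRECs (10⁵ per coated well) grown to confluence in EGM-2, starved 12 h in serum-free EBM-2, then scratched with a pipette tip and rinsed. Incubated in EGM-2 with compound at 37 °C, 5% CO₂. After 8 h, cells migrated into the scratch were counted from images.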

[16] = Selectivity ratio of GI50 for human Y79 cells to GI50 for human HREC cells; type: ADME, cell-based; conditions: Y79 cells and HREC cells

Row | Structure (SMILES) | GI50 [1] [µM] | GI50 [2] [µM] | GI50 at 48 h [3] [µM] | GI50 (Y79) [µM] | also measured
1 | CC[C@H](C)[C@H](NC(=O)OC(C)(C)C)C(=O)Oc1cc(CC2COc3cc(OC)c(OC)c(OC)c3C2=O)ccc1OC (stereo not given in full) | 3.1 | > 100 | > 100 | 24 | –
2 | COc1ccc(CC2COc3cc(OC)c(OC)c(OC)c3C2=O)cc1OC(=O)[C@H](Cc1ccccc1)NC(=O)OC(C)(C)C (stereo not given in full) | 0.055 | > 100 | 0.75 | 12 | selectivity ratio [4]: 14; inhibition (Mus musculus [5]): Active; inhibition (HREC [6]): Dose-dependent effect; Activity [7]: <10%; Activity (Mus musculus [8]): Non-toxic; Activity [9]: Non-toxic; Activity (HREC [10]): Dose-dependent effect; Activity [11]: <10%; selectivity ratio [12]: > 1000; inhibition (HREC [13]): Dose-dependent effect; Activity [14]: Non-toxic; inhibition (HREC [15]): Dose-dependent effect; selectivity ratio [16]: 218
3 | COc1ccc(CC2COc3cc(OC)c(OC)c(OC)c3C2=O)cc1OCc1ccccc1 (stereo not given) | 22 | 61 | > 100 | 20 | –
4 | COC(=O)c1cc(CC2COc3cc(OC)c(OC)c(OC)c3C2=O)ccc1OC (stereo not given) | 18 | > 100 | 17 | 40 | –
5 | COc1cc(OC)c2c(c1)OC/C(=C\c1ccc(OC)c(O)c1)C2=O | 42 | > 100 | 15 | 14 | –
6 | COc1ccc(/C=C2\COc3cc(OC)c(OC)c(OC)c3C2=O)cc1[N+](=O)[O-] | 4.8 | 12 | 15 | 2.2 | –
7 | COc1ccc(CC2COc3cc(OC)c(OC)c(OC)c3C2=O)cc1OC(=O)[C@H](CCc1ccccc1)NC(=O)OC(C)(C)C (stereo not given in full) | 0.17 | > 100 | > 100 | > 100 | –
8 | COc1ccc(/C=C2\COc3cc(OC)c(OC)c(OC)c3C2=O)cc1F | 2.8 | 7 | 7.6 | 9.8 | –
9 | COc1ccc(CC2COc3cc(OC)c(OC)c(OC)c3C2=O)cc1OC(=O)c1ccccc1 (stereo not given) | 0.65 | > 100 | > 100 | > 100 | –
10 | COc1ccc(CC2COc3cc(OC)c(OC)c(OC)c3C2=O)cc1C(=O)O (stereo not given) | > 100 | > 100 | 92 | > 100 | –
11 | COc1ccc(CC2COc3cc(O)c(OC)c(OC)c3C2=O)cc1O (stereo not given) | > 100 | > 100 | > 100 | > 100 | –
12 | C=CCOc1cc(/C=C2\COc3cc(OC)c(OC)c(OC)c3C2=O)ccc1OC | 3.9 | 1.1 | 12 | 2.8 | –
13 | COc1ccc(/C=C2\COc3cc(OC)c(OC)c(OC)c3C2=O)cc1O | 46 | 0.22 | 5.6 | 44 | –
14 | COc1ccc(CC2COc3cc(OC)c(OC)c(OC)c3C2=O)cc1OC(=O)CCc1ccccc1 (stereo not given) | 0.22 | > 100 | 38 | > 100 | –
15 | COc1ccc(CC2COc3cc(OC)c(OC)c(OC)c3C2=O)cc1OC(=O)[C@H](Cc1ccc(OCc2ccccc2)cc1)NC(=O)OC(C)(C)C (stereo not given in full) | 0.51 | > 100 | > 100 | > 100 | –
16 | COc1cc(OC)c2c(c1)OCC(Cc1ccc(OC)c(O)c1)C2=O (stereo not given) | 1.6 | > 100 | 2.5 | 4.2 | –
17 | COc1ccc(CC2COc3cc(O)c(OC)c(O)c3C2=O)cc1O (stereo not given) | 0.22 | 48 | 0.38 | 9.8 | –
18 | COc1ccc(CC2COc3cc(OC)c(OC)c(OC)c3C2=O)cc1OC(=O)[C@H](Cc1ccccc1)NC(=O)OCc1ccccc1 (stereo not given in full) | 0.14 | > 100 | > 100 | > 100 | –
